ChEMBL document CHEMBL1156229, “Pharmacophore development and application toward the identification of novel, small-molecule autotaxin inhibitors” (J Med Chem, 2010)

Assays:
[1] = target: T1, Autotaxin (Homo sapiens, UniProt Q13822); assay: Inhibition of human recombinant C-terminal FLAG-tagged autotaxin expressed in baculovirus-infected Sf9 cells assessed as FS-3 hydrolysis at 30 uM; values are per cent of control
[2] = target: T1, Autotaxin; assay: Inhibition of human recombinant C-terminal FLAG-tagged autotaxin expressed in baculovirus-infected Sf9 cells assessed as FS-3 hydrolysis
Procedure, shortened: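 Dose response: final inhibitor 30, 10, 3, 1, 0.3, 0.1, 0.03 μM, plus 0.01 and 0.003 μM for some compounds; purified human ATX 8.3 nM, 1 μM FS-3, 30 μM fatty acid free BSA, Tris pH 8 buffer, 37 °C. Fluorescence ex 485/em 538 every 2 min; percent activity vs vehicle at 1 h after no-ATX background subtraction; mean of three wells.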

[3] = target: T1, Autotaxin; assay: Inhibition of human recombinant C-terminal FLAG-tagged autotaxin expressed in baculovirus-infected Sf9 cells assessed as FS-3 hydrolysis at 3 uM; values are per cent of control
[4] = target: T2, Ectonucleotide pyrophosphatase/phosphodiesterase family member 7 (Homo sapiens) (UniProt Q6UWV6); assay: Inhibition of human recombinant C-terminal FLAG-tagged NPP7 expressed in baculovirus-infected Sf9 cells assessed as pNPPC hydrolysis at 10 uM relative to control
T2 sequence (whole entry): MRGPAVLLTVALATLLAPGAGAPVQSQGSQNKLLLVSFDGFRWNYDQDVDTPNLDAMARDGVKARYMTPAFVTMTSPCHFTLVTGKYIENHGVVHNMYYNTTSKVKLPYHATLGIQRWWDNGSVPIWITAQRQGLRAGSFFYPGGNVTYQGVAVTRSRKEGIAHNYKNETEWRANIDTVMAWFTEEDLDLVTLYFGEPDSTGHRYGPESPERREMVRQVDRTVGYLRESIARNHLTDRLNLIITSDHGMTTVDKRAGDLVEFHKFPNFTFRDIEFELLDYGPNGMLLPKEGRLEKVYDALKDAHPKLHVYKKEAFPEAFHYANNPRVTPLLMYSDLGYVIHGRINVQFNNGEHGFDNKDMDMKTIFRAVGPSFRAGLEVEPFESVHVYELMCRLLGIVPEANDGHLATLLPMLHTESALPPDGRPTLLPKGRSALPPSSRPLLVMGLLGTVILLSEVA
Procedure, shortened: (§1)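 Purified Sf9-expressed FLAG-tagged enzyme 8.3 nM with inhibitor 10 μM final. NPP6: pNPPC 10 μM in 100 mM Tris-HCl, 500 mM NaCl, 0.05% Triton X-100, pH 9. NPP7: pNPPC 500 μM in 50 mM Tris HCl, 150 mM NaCl, 10 mM sodium taurocholate, pH 8. 37 °C, A405 every 2 min; percent activity vs vehicle at 1 h after no-enzyme subtraction; three wells.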

[5] = target: T1, Autotaxin; assay: Inhibition of human recombinant C-terminal FLAG-tagged autotaxin expressed in baculovirus-infected Sf9 cells assessed as FS-3 hydrolysis at 0.03 uM; values are per cent of control
[6] = target: T1, Autotaxin; assay: Inhibition of human recombinant C-terminal FLAG-tagged autotaxin expressed in baculovirus-infected Sf9 cells assessed as FS-3 hydrolysis at 0.01 uM; values are per cent of control
[7] = target: T1, Autotaxin; assay: Inhibition of human recombinant C-terminal FLAG-tagged autotaxin expressed in baculovirus-infected Sf9 cells assessed as FS-3 hydrolysis at 10 uM relative to control
Procedure, shortened: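 Single-dose screen: inhibitor 10 μM final, purified recombinant human ATX 8.3 nM, FS-3 1 μM, fatty acid free BSA 30 μM in Tris pH 8 buffer (1 mM MgCl2, 1 mM CaCl2, 3 mM KCl, 140 mM NaCl), 37 °C. Fluorescence (ex 485/em 538) read every 2 min; percent activity vs vehicle after no-ATX subtraction at 1 h; mean ± SD of three wells.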

[8] = target: T3, Glycerophosphocholine cholinephosphodiesterase ENPP6 (Homo sapiens) (UniProt Q6UWR7); assay: Inhibition of human recombinant C-terminal FLAG-tagged NPP6 expressed in baculovirus-infected Sf9 cells assessed as pNPPC hydrolysis at 10 uM relative to control
T3 sequence (whole entry): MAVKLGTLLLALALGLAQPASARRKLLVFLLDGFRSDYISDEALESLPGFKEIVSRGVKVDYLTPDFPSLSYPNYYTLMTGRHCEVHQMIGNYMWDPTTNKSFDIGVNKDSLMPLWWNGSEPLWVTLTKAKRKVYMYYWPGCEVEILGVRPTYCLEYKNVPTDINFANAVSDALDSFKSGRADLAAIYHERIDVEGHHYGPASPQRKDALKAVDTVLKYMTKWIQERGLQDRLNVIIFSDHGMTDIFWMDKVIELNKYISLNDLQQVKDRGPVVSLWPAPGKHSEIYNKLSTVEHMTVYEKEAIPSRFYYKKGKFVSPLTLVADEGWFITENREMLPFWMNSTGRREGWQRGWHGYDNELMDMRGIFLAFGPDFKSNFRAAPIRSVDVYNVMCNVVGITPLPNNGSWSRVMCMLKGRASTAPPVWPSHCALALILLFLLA
Procedure, shortened: as §1

[9] = target: T1, Autotaxin; assay: Inhibition of human recombinant C-terminal FLAG-tagged autotaxin expressed in baculovirus-infected Sf9 cells assessed as FS-3 hydrolysis at 0.1 uM; values are per cent of control
[10] = target: T1, Autotaxin; assay: Inhibition of human recombinant C-terminal FLAG-tagged autotaxin expressed in baculovirus-infected Sf9 cells assessed as FS-3 hydrolysis at 10 uM; values are per cent of control
[11] = target: T1, Autotaxin; assay: Inhibition of human recombinant C-terminal FLAG-tagged autotaxin expressed in baculovirus-infected Sf9 cells assessed as FS-3 hydrolysis at 0.003 uM; values are per cent of control
[12] = target: T1, Autotaxin; assay: Inhibition of human recombinant C-terminal FLAG-tagged autotaxin expressed in baculovirus-infected Sf9 cells assessed as FS-3 hydrolysis at 1 uM; values are per cent of control
[13] = target: T1, Autotaxin; assay: Inhibition of human recombinant C-terminal FLAG-tagged autotaxin expressed in baculovirus-infected Sf9 cells assessed as FS-3 hydrolysis at 0.3 uM; values are per cent of control
[14] = target: T1, Autotaxin; assay: Noncompetitive inhibition of human recombinant C-terminal FLAG-tagged autotaxin expressed in baculovirus-infected Sf9 cells assessed as FS-3 hydrolysis by Michaelis-Menten method
[15] = target: T1, Autotaxin; assay: Competitive inhibition of human recombinant C-terminal FLAG-tagged autotaxin expressed in baculovirus-infected Sf9 cells assessed as FS-3 hydrolysis by Michaelis-Menten method

SMILES	residual activity [1] [%]	IC50 [2] [nM]	residual activity [3] [%]	inhibition [4] [%]	residual activity [5] [%]	residual activity [6] [%]	inhibition [7] [%]	inhibition [8] [%]	residual activity [9] [%]	residual activity [10] [%]	residual activity [11] [%]	residual activity [12] [%]	residual activity [13] [%]	Ki [14] [nM]	Ki [15] [nM]
Nc1c(/N=N/c2ccc(-c3ccc(/N=N/c4cc(S(=O)(=O)O)c5ccccc5c4N)cc3)cc2)cc(S(=O)(=O)O)c2ccccc12 [CONGO RED]	5.29	1310	36.7	2	94.6	99.8	82	-3	91.2	14.6	99.9	54.9	77.3	1890	
COc1cc(-c2ccc(/N=N/c3c(S(=O)(=O)O)cc4cc(S(=O)(=O)O)cc(N)c4c3O)c(OC)c2)ccc1/N=N/c1c(S(=O)(=O)O)cc2cc(S(=O)(=O)O)cc(N)c2c1O	2.68	372	14.1	-1	86.2	93.9	93	-3	72	6	97.5	26	52.9		271
Cc1cc(-c2ccc(/N=N/c3ccc4c(S(=O)(=O)O)cc(S(=O)(=O)O)c(N)c4c3O)c(C)c2)ccc1/N=N/c1ccc2c(S(=O)(=O)O)cc(S(=O)(=O)O)c(N)c2c1O [EVANS BLUE]	13.3	922	35.8	-2	89.6	96	64	-2	82.3	26.2	95.8	47.9	60.9		824
